We go through five compounds from ChEMBL document CHEMBL1149070, “Isolation of antirhinoviral sesquiterpenes from ginger (Zingiber officinale)” (J Nat Prod, 1994).

pIC50: −log10 of the molar value.

In one data set the test system is rhinovirus A1B. Nature of the data set: Antiviral activity against Rhinovirus 1B infected in human HeLa cells assessed as reduction in plaque formation per plate after 72 hrs. In kind it is functional, organism-based, Human rhinovirus 1B. Set-up: ED50: unit: ug/plate. An outline of the steps:
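M-HeLa cells were seeded at 10⁶ per plate in MEM with 10% FCS and grown to confluence overnight. They were infected with RV1B at 100-200 pfu/plate for 1 h. Excess virus was replaced with an agarose overlay (MEM, FCS, tryptose broth) holding serial doubling dilutions from EtOH, final EtOH ≤1%. Plates ran 72 h at 33°, then were formol-saline fixed and methyl violet stained.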

Data set [1] concerns HeLa. Nature of the data set: Cytotoxicity against human HeLa cells upto 20 ug/plate. In kind it is cell-based. The essentials: (§1)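 Cytotoxicity was judged in the plaque-assay plates: confluent M-HeLa monolayers under agarose overlay with sample added from EtOH doubling dilutions (≤1% EtOH), 72 h at 33°, then formol-saline fixed and methyl violet stained. Monolayers were inspected for cell destruction, altered appearance or thinning relative to cell controls (no virus, no sample) and virus controls, up to the top plate concentration.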

Data set [2] deals with HeLa. In words: Cytotoxicity against human HeLa cells upto 1.35 ug/plate. It is filed as cell-based. An outline of the steps:
as §1

As for `C=C(CCC=C(C)C)[C@H]1CC=C(C)CC1`, in the data set with rhinovirus A1B, the ED50 was determined as 14.3 µg. The Activity entry in the data set with HeLa [1] is on record as “Non-toxic”.

For the compound `CC(C)=CCC[C@@H](C)c1ccc(C)cc1`, the ED50 in the data set with rhinovirus A1B is 20.4 µg. For the same compound, in the data set with HeLa [1], the Activity entry is “Non-toxic”.

The pIC50 is the negative decadic logarithm of the IC50, by convention in mol/L. As to `C=C1C=C[C@H]([C@H](C)CCC=C(C)C)CC1`, the ED50 with rhinovirus A1B stood at 0.9 µg. For the same compound, the negative-log IC50 (pIC50) in the data set on rhinovirus A1B (Rhinovirus A, HeLa, 72 h) is 6.36. Further, in the data set on HeLa [1], the Activity result is reported as “Non-toxic”.

For `CC(C)=CCC[C@@H](C)[C@H]1C=CC(C)=CC1`, the ED50 with rhinovirus A1B worked out at 1.9 µg. The Activity entry with HeLa [1] was “Non-toxic”.

As to `c1ccc(C2CCc3ccccc3O2)cc1` (stereo unspecified) [FLAVANE], the ED50 in the data set on rhinovirus A1B amounted to 0.27 µg. Moreover, in the data set on HeLa [2], the Activity entry is “Non-toxic”.
